Drawing on ChEMBL document CHEMBL1777764, “Synthesis and evaluation of 1-(1H-indol-3-yl)ethanamine derivatives as new antibacterial agents” (Bioorg Med Chem, 2011), this text covers MIC for 13 compounds.

Converted amounts (≈) assume the structure as drawn.

Holding throughout (format): functional
The test system of test [1] is Staphylococcus aureus. Nature of the test: Antibacterial activity against methicillin-resistant Staphylococcus aureus CIP 65.25 after 18 hrs by broth microdilution method. The settings on record: CIP 65.25, 18 h. In a few lines:
(§1)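 Broth microdilution following ISO 20776-1:2006 and CLSI M07-A8, in Mueller-Hinton broth. Inoculum was 10^6 cfu/ml, with compound serial dilutions spanning 2 to 128 ug/ml and a compound-free growth control well. Plates were incubated 18 h at 37 °C. MIC was the lowest concentration giving complete inhibition of visible growth. Each compound was tested at least twice.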

Test [2] concerns Staphylococcus epidermidis. Nature of the test: Antibacterial activity against Staphylococcus epidermidis ATCC 12228 after 18 hrs by broth microdilution method. The settings on record: ATCC 12228, 18 h. Put shortly: (§2)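 MIC by broth microdilution per ISO 20776-1:2006 and CLSI M07-A8. Inoculum 10^6 cfu/ml in Mueller-Hinton broth with compound serially diluted, final concentrations 2 to 128 ug/ml, duplicate rows, no-drug growth control. Incubation 18 h at 37 °C. MIC taken as lowest concentration giving complete inhibition of visible growth. Each compound tested at least twice.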

For test [3], the system named is Staphylococcus epidermidis. Put plainly: Antibacterial activity against Staphylococcus epidermidis CIP 103627 after 18 hrs by broth microdilution method. The settings on record: CIP 103627, 18 h. In a few lines: as §2
The test system of test [4] is Staphylococcus aureus. Put plainly: Antibacterial activity against vancomycin intermediate Staphylococcus aureus […] after 18 hrs by broth microdilution method. Put shortly: as §1
Test [5] concerns Staphylococcus aureus. Nature of the test: Antibacterial activity against Staphylococcus aureus ATCC 9144 after 18 hrs by broth microdilution method. The settings on record: ATCC 9144, 18 h. Put shortly: as §2
The test system of test [6] is Streptococcus pneumoniae. Put plainly: Antibacterial activity against Streptococcus pneumoniae ATCC 49619 after 18 hrs by broth microdilution method. The settings on record: ATCC 49619, 18 h. Put shortly:
(§3)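 MIC by broth microdilution per ISO 20776-1:2006 and CLSI M07-A8. Inoculum 10^6 cfu/ml in Mueller-Hinton broth […]. Compound serially diluted, final 2 to 128 ug/ml, duplicate rows, no-drug growth control. Read after 18 h at 37 °C as lowest concentration fully inhibiting visible growth. At least two experiments.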

Test [7] concerns Staphylococcus aureus. Put plainly: Antibacterial activity against Staphylococcus aureus CIP 65.6 after 18 hrs by broth microdilution method. The settings on record: CIP 65.6, 18 h. In a few lines: as §2
Test [8] concerns Staphylococcus aureus. Put plainly: Antibacterial activity against Staphylococcus aureus ATCC 25923 after 18 hrs by broth microdilution method. The note with it: ATCC 25923, 18 h. In a few lines:
as §2

The subject of test [9] is Staphylococcus aureus. Put plainly: Antibacterial activity against Staphylococcus aureus ATCC 6538 after 18 hrs by broth microdilution method. The note with it: ATCC 6538, 18 h. In a few lines:
as §2

Test [10] concerns Staphylococcus aureus. Put plainly: Antibacterial activity against methicillin-resistant Staphylococcus aureus ATCC 33592 after 18 hrs by broth microdilution method. The note with it: ATCC 33592, 18 h. In a few lines:
as §1

In test [11] the test system is Staphylococcus aureus. Put plainly: Antibacterial activity against Staphylococcus aureus ATCC 29213 after 18 hrs by broth microdilution method. The note with it: ATCC 29213, 18 h. In a few lines: as §2
The subject of test [12] is Staphylococcus epidermidis. Put plainly: Antibacterial activity against Staphylococcus epidermidis CIP 81.55 after 18 hrs by broth microdilution method. The note with it: CIP 81.55, 18 h. Put shortly:
as §2

Test [13] deals with Staphylococcus aureus. Nature of the test: Antibacterial activity against Staphylococcus aureus CIP 103428 after 18 hrs by broth microdilution method. The note with it: CIP 103428, 18 h. In a few lines:
as §2

The test system of test [14] is Streptococcus pneumoniae. Nature of the test: Antibacterial activity against Streptococcus pneumoniae ATCC 6303 after 18 hrs by broth microdilution method. The settings on record: ATCC 6303, 18 h. Put shortly: as §3

On to `CC(C)(C)OC(=O)NCC(c1c[nH]c2cc(F)ccc12)N(O)Cc1ccccc1` (configuration not stated), for which the MIC in [1], in test [2], in test [3], in test [4], in [5] and in [6] was over 128 µg/mL in each case. Further, the MIC in test [7], in [8], in [9], in test [10], in test [11] and in test [12] was over 128 µg/mL each time. The MIC in test [13] and in test [14] was over 128 µg/mL each time.
In the case of `CC(c1c[nH]c2ccc(F)cc12)N(O)Cc1ccccc1` (configuration not stated), the MIC in [1], in test [2], in [3], in test [4], in test [5] and in test [6] was over 128 µg/mL in each case. Further, the minimum inhibitory concentration (MIC) in test [7], in [8], in [9], in test [10], in test [11] and in [12] was over 128 µg/mL each time. Moreover, the minimal inhibitory concentration (MIC) in test [13] and in test [14] was over 128 µg/mL in each case.
For the compound `CC(C)CC(c1c[nH]c2ccc(Br)cc12)N(O)Cc1ccccc1` (configuration not stated), the MIC in test [1], in [2], in test [3], in test [4], in [5] and in test [6] was over 128 µg/mL in each case. Besides, the MIC in test [7], in test [8], in test [9], in [10], in test [11] and in test [12] was over 128 µg/mL in each case. Also, the MIC in test [13] and in test [14] was over 128 µg/mL in each case.
With `CC(C)(C)OC(=O)NCC(c1c[nH]c2ccc(F)cc12)N(O)Cc1ccccc1` (configuration not stated), the MIC in test [1], in [2], in test [3], in test [4], in test [5] and in test [6] was over 128 µg/mL each time. The MIC in test [7], in test [8], in test [9], in test [10], in test [11] and in test [12] was over 128 µg/mL in each case. The MIC in test [13] and in [14] was over 128 µg/mL in each case.
Consider `CC(C)CC(c1c[nH]c2ccc(Cl)cc12)N(O)Cc1ccccc1` (configuration not stated), for which the MIC in test [1], in [2], in [3], in [4], in test [5] and in [6] was over 128 µg/mL each time. In addition, the MIC in test [7], in test [8], in test [9], in test [10], in test [11] and in test [12] was over 128 µg/mL each time. Besides, the MIC in [13] and in test [14] was over 128 µg/mL throughout.
On to `CC(C)CC(c1c[nH]c2ccc(I)cc12)N(O)Cc1ccccc1` (configuration not stated), for which the MIC in test [1], in [2], in test [3], in test [4], in [5] and in [6] was over 128 µg/mL in each case. The MIC in test [7], in test [8], in test [9], in test [10], in test [11] and in test [12] was over 128 µg/mL in each case. Moreover, the MIC in test [13] and in [14] was over 128 µg/mL each time.
`CC(C)CC(c1c[nH]c2ccc(F)cc12)N(O)Cc1ccccc1` (configuration not stated): the MIC turned out to be 128 µg/mL (≈ 392 µM) in test [1]; 64 µg/mL (≈ 196 µM) in test [2]; 64 µg/mL (≈ 196 µM) in test [3]; 128 µg/mL (≈ 392 µM) in test [4]; 64 µg/mL (≈ 196 µM) in [5]; 128 µg/mL (≈ 392 µM) in test [6]. The minimum inhibitory concentration (MIC) is 64 µg/mL (≈ 196 µM) in test [7]; 64 µg/mL (≈ 196 µM) in [8]; 64 µg/mL (≈ 196 µM) in [9]; 128 µg/mL (≈ 392 µM) in test [10]; 64 µg/mL (≈ 196 µM) in test [11]; 64 µg/mL (≈ 196 µM) in test [12]. In addition, the minimal inhibitory concentration (MIC) in [13] worked out at 64 µg/mL (≈ 196 µM); in test [14], 128 µg/mL (≈ 392 µM).
Regarding `CC(c1c[nH]c2ccc(Br)cc12)N(O)Cc1ccccc1` (configuration not stated), the MIC in [1], in test [2], in [3], in test [4], in [5] and in test [6] was over 128 µg/mL throughout. Also, the MIC in test [7], in test [8], in test [9], in test [10], in [11] and in test [12] was over 128 µg/mL each time. Further, the minimal inhibitory concentration (MIC) in test [13] and in [14] was over 128 µg/mL throughout.
With `CC(C)(C)OC(=O)NCC(c1c[nH]c2ccccc12)N(O)Cc1ccccc1` (configuration not stated), the minimal inhibitory concentration (MIC) in [1], in test [2], in test [3], in [4], in test [5] and in test [6] was over 128 µg/mL throughout. Besides, the MIC in test [7], in test [8], in test [9], in test [10], in test [11] and in test [12] was over 128 µg/mL in each case. The MIC in [13] and in test [14] was over 128 µg/mL throughout.
On to `CC(c1c[nH]c2ccc(I)cc12)N(O)Cc1ccccc1` (configuration not stated), for which the minimal inhibitory concentration (MIC) in [1], in [2], in test [3], in test [4], in [5] and in [6] was over 128 µg/mL throughout. Moreover, the MIC in test [7], in test [8], in test [9], in test [10], in [11] and in test [12] was over 128 µg/mL each time. The MIC in test [13] and in test [14] was over 128 µg/mL in each case.
Consider `CC(C)(C)OC(=O)NCC(NO)c1c[nH]c2ccccc12` (configuration not stated), for which the MIC in [2], in [3], in test [5], in [7], in test [8] and in test [9] was over 128 µg/mL each time. For the same compound, the MIC in test [11], in [12] and in test [13] was over 128 µg/mL each time.
`CC(c1c[nH]c2ccccc12)N(O)Cc1ccccc1` (configuration not stated): the MIC in test [2] is 64 µg/mL (≈ 240 µM); in [3], 64 µg/mL (≈ 240 µM); in test [5], 128 µg/mL (≈ 481 µM); in [7], 128 µg/mL (≈ 481 µM); in [8] it was 128 µg/mL (≈ 481 µM); in test [9], 128 µg/mL (≈ 481 µM). Also, the MIC worked out at 128 µg/mL (≈ 481 µM) in [11], 64 µg/mL (≈ 240 µM) in test [12] and 128 µg/mL (≈ 481 µM) in [13].
In the case of `CC(C)(C)OC(=O)NCC(NO)c1c[nH]c2cc(F)ccc12` (configuration not stated), the MIC in test [2], in test [3], in test [5], in test [7], in test [8] and in test [9] was over 128 µg/mL throughout. Besides, the minimum inhibitory concentration (MIC) in test [11], in [12] and in [13] was over 128 µg/mL each time.
